# From ChEMBL document CHEMBL4706742, “Induction of Apoptosis in Cancer Cells by Glutathione Transferase Inhibitor Mediated Hydrophobic Tagging Molecules” (2021)
# The source made the active and inactive calls. The rule behind the calls is not given here.
# Tests used:
# [1] = biological target: Glutathione S-transferase P (Homo sapiens) (UniProt P09211); assay: Inhibition of recombinant human N-terminal His-tagged GSTP1 (1 to 210 residues) expressed in Escherichia coli at 100 uM using reduced GSH as substrate measured after 0.5 hrs by CDNB assay
# Summary of the method: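 GSTP catalytic activity followed via GSH–CDNB conjugation, read as absorbance at 340 nm specific to the conjugate. Compounds tested up to 100 μM.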
# [2] = biological target: Glutathione S-transferase P (Homo sapiens) (UniProt P09211); assay: Induction of GSTP1 degradation in human HeLa cells at 40 to 80 uM measured after 3 hrs by Western blot analysis; format: cell-based; conditions: dose 40-80 µM
# Summary of the method: (§1)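 GSTP protein in whole-cell lysates, detected by Western blot with specific antibodies after 3 h compound exposure. HeLa (high GSTP expression) treated at 40 or 80 μM or over a dose range; A549 and HT1080 cells (high or medium GSTP) also tested. Blots representative of three independent experiments.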
# HeLa [3] = assay: Induction of reactive oxygen species generation in human HeLa cells at 80 uM measured after 3 hrs by DCFH-DA staining based fluorescence laser confocal microscopic analysis; format: functional, cell-based
# Summary of the method: (§2)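 HeLa cells loaded with DCFH-DA fluorescent ROS probe after treatment at the indicated concentrations. Fluorescence read at Ex/Em 488/525 by laser confocal microscopy. Rosup 50 μg/mL served as positive control.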
# HeLa [4] = assay: Induction of apoptosis in human HeLa cells assessed as viable cells at 80 uM measured after 3 hrs by Annexin V-FITC/propidium iodide staining based flow cytometry (reference value: 91.43%); format: functional; conditions: read-out: Activity
# HeLa [5] = assay: Induction of apoptosis in human HeLa cells assessed as early apoptotic cells at 80 uM measured after 3 hrs by Annexin V-FITC/propidium iodide staining based flow cytometry (reference value: 4.37%); format: functional
# HeLa [6] = assay: Induction of apoptosis in human HeLa cells assessed as late apoptotic cells at 80 uM measured after 3 hrs by Annexin V-FITC/propidium iodide staining based flow cytometry (reference value: 3.59%); format: functional
# HeLa [7] = assay: Induction of apoptosis in human HeLa cells assessed as necrotic cells at 80 uM measured after 3 hrs by Annexin V-FITC/propidium iodide staining based flow cytometry (reference value: 0.61%); format: functional
# [8] = biological target: Glutathione S-transferase P (Homo sapiens) (UniProt P09211); assay: Induction of GSTP1 degradation in human HeLa cells at 80 uM measured after 3 hrs by Western blot analysis; format: cell-based; summary of the method: as §1
# [9] = biological target: Glutathione S-transferase P (Homo sapiens) (UniProt P09211); assay: Induction of GSTP1 degradation in human HeLa cells at 5 to 80 uM measured after 3 hrs by Western blot analysis; format: cell-based; conditions: dose 5-80 µM; summary of the method: as §1
# [10] = biological target: Glutathione S-transferase P (Homo sapiens) (UniProt P09211); assay: Induction of GSTP1 degradation in human A549 cells at 40 to 80 uM measured after 3 hrs by Western blot analysis; format: cell-based; conditions: dose 40-80 µM; summary of the method: as §1
# [11] = biological target: Glutathione S-transferase P (Homo sapiens) (UniProt P09211); assay: Induction of GSTP1 degradation in human HT-1080 cells at 40 to 80 uM measured after 3 hrs by Western blot analysis; format: cell-based; conditions: dose 40-80 µM; summary of the method: as §1
# [12] = biological target: Glutathione S-transferase P (Homo sapiens) (UniProt P09211); assay: Induction of GSTP1 degradation in human HeLa cells at 40 uM measured after 3 hrs by Western blot analysis relative to control; format: cell-based; summary of the method: as §1
# [13] = biological target: Glutathione S-transferase P (Homo sapiens) (UniProt P09211); assay: Induction of GSTP1 degradation in human HeLa cells measured after 3 hrs by Western blot analysis; format: cell-based; summary of the method: as §1
# [14] = biological target: Glutathione S-transferase P (Homo sapiens) (UniProt P09211); assay: Induction of GSTP1 degradation in human HeLa cells measured after 3 hrs in presence of protein synthesis inhibitor cycloheximide by Western blot analysis; format: cell-based
# Summary of the method: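 HeLa cells pretreated with cycloheximide, then exposed to compound over a dose range for 3 h. GSTP in total lysates read by Western blot with specific antibodies. Blots representative of three independent experiments.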
# [15] = biological target: Glutathione S-transferase P (Homo sapiens) (UniProt P09211); assay: Induction of GSTP1 degradation in human A549 cells at 5 to 80 uM measured after 3 hrs by Western blot analysis; format: cell-based; conditions: dose 5-80 µM; summary of the method: as §1
# [16] = biological target: Glutathione S-transferase P (Homo sapiens) (UniProt P09211); assay: Induction of GSTP1 degradation in human HT-1080 cells at 5 to 80 uM measured after 3 hrs by Western blot analysis; format: cell-based; conditions: dose 5-80 µM; summary of the method: as §1
# [17] = biological target: Glutathione S-transferase P (Homo sapiens) (UniProt P09211); assay: Induction of GSTP1 degradation in human HeLa cells at 80 uM measured after 3 hrs in presence of 20S proteasome inhibitor bortezomib by Western blot analysis; format: cell-based
# Summary of the method: (§3)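 HeLa cells cotreated with test compound plus bortezomib (20S proteasome inhibitor), PYR-41 (E1 ubiquitin-activating enzyme inhibitor) or bafilomycin A1 (V-ATPase inhibitor, blocks autophagosome–lysosome fusion). GSTP in total cell lysates then detected by Western blot with specific antibodies. Representative of three independent experiments.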
# [18] = biological target: Glutathione S-transferase P (Homo sapiens) (UniProt P09211); assay: Induction of GSTP1 degradation in human HeLa cells at 80 uM measured after 3 hrs in presence of ubiquitin activating enzyme E1 inhibitor PYR-41 by Western blot analysis; format: cell-based; summary of the method: as §3
# [19] = biological target: Glutathione S-transferase P (Homo sapiens) (UniProt P09211); assay: Induction of GSTP1 degradation in human HeLa cells at 80 uM measured after 3 hrs in presence of vacuolar type H (+)-ATPase inhibitor bafilomycin A1 by Western blot analysis; format: cell-based; summary of the method: as §3
# [20] = biological target: Glutathione S-transferase P (Homo sapiens) (UniProt P09211); assay: Induction of GSTP1 degradation in human HeLa cells assessed as increase in JNK phosphorylation at 5 to 80 uM measured after 3 hrs by Western blot analysis; format: cell-based; conditions: dose 5-80 µM
# Summary of the method: (§4)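 HeLa cells exposed to compound for 3 h. Total cell lysates probed by Western blot with specific antibodies for phospho-JNK, phospho-c-Jun and total JNK. Total JNK bands quantified by densitometry. Representative of three independent experiments.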
# [21] = biological target: Glutathione S-transferase P (Homo sapiens) (UniProt P09211); assay: Induction of GSTP1 degradation in human HeLa cells assessed as increase in c-Jun phosphorylation at 5 to 80 uM measured after 3 hrs by Western blot analysis; format: cell-based; conditions: dose 5-80 µM; summary of the method: as §4
# [22] = biological target: Glutathione S-transferase P (Homo sapiens) (UniProt P09211); assay: Induction of GSTP1 degradation in human HeLa cells assessed as reduction in total JNK expression at 20 to 80 uM measured after 3 hrs by Western blot analysis; format: cell-based; conditions: dose 20-80 µM; summary of the method: as §4
# HeLa [23] = assay: Induction of reactive oxygen species generation in human HeLa cells measured after 3 hrs by DCFH-DA staining based fluorescence laser confocal microscopic analysis; format: functional, cell-based; conditions: dose 5-80 µM; summary of the method: as §2
# HeLa [24] = assay: Induction of apoptosis in human HeLa cells measured after 3 hrs by Annexin V-FITC/propidium iodide staining based flow cytometry; format: functional, cell-based
# HeLa [25] = assay: Induction of apoptosis in human HeLa cells assessed as viable cells at 10 uM measured after 3 hrs by Annexin V-FITC/propidium iodide staining based flow cytometry (reference value: 91.43%); format: functional; conditions: read-out: Activity
# HeLa [26] = assay: Induction of apoptosis in human HeLa cells assessed as early apoptotic cells at 10 uM measured after 3 hrs by Annexin V-FITC/propidium iodide staining based flow cytometry (reference value: 4.37%); format: functional
# HeLa [27] = assay: Induction of apoptosis in human HeLa cells assessed as late apoptotic cells at 10 uM measured after 3 hrs by Annexin V-FITC/propidium iodide staining based flow cytometry (reference value: 3.59%); format: functional
# HeLa [28] = assay: Induction of apoptosis in human HeLa cells assessed as necrotic cells at 10 uM measured after 3 hrs by Annexin V-FITC/propidium iodide staining based flow cytometry (reference value: 0.61%); format: functional
# HeLa [29] = assay: Induction of apoptosis in human HeLa cells assessed as viable cells at 20 uM measured after 3 hrs by Annexin V-FITC/propidium iodide staining based flow cytometry (reference value: 91.43%); format: functional; conditions: read-out: Activity
# HeLa [30] = assay: Induction of apoptosis in human HeLa cells assessed as early apoptotic cells at 20 uM measured after 3 hrs by Annexin V-FITC/propidium iodide staining based flow cytometry (reference value: 4.37%); format: functional
# HeLa [31] = assay: Induction of apoptosis in human HeLa cells assessed as late apoptotic cells at 20 uM measured after 3 hrs by Annexin V-FITC/propidium iodide staining based flow cytometry (reference value: 3.59%); format: functional
# HeLa [32] = assay: Induction of apoptosis in human HeLa cells assessed as necrotic cells at 20 uM measured after 3 hrs by Annexin V-FITC/propidium iodide staining based flow cytometry (reference value: 0.61%); format: functional
# HeLa [33] = assay: Induction of apoptosis in human HeLa cells assessed as viable cells at 40 uM measured after 3 hrs by Annexin V-FITC/propidium iodide staining based flow cytometry (reference value: 91.43%); format: functional; conditions: read-out: Activity
# HeLa [34] = assay: Induction of apoptosis in human HeLa cells assessed as early apoptotic cells at 40 uM measured after 3 hrs by Annexin V-FITC/propidium iodide staining based flow cytometry (reference value: 4.37%); format: functional
# HeLa [35] = assay: Induction of apoptosis in human HeLa cells assessed as late apoptotic cells at 40 uM measured after 3 hrs by Annexin V-FITC/propidium iodide staining based flow cytometry (reference value: 3.59%); format: functional
# HeLa [36] = assay: Induction of apoptosis in human HeLa cells assessed as necrotic cells at 40 uM measured after 3 hrs by Annexin V-FITC/propidium iodide staining based flow cytometry (reference value: 0.61%); format: functional
# Glutathione S-transferase P (Homo sapiens), sequence (P09211 2-210 limits assumed): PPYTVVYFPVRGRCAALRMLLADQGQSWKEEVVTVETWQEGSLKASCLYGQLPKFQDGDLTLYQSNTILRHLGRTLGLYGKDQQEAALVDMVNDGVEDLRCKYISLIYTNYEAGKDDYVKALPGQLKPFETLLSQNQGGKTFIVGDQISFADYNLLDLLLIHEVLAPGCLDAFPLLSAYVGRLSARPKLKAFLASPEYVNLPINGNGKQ
structure (smiles),measurement,setting,value
C=C(CC)C(=O)c1ccc(OCC(=O)NCCCCCCNC(=O)CC23CC4CC(CC(C4)C2)C3)c(Cl)c1Cl,inhibition,[1],Active
same,Activity,[2],Active
C=C(CC)C(=O)c1ccc(OCC(=O)O)c(Cl)c1Cl [ETHACRYNIC ACID],Activity,HeLa [3],inactive
same,viability at 80 µM,HeLa [4],84.3%
same,Activity,HeLa [5],3.67%
same,Activity,HeLa [6],10.3%
same,Activity,HeLa [7],1.72%
C=C(CC)C(=O)c1ccc(OCC(=O)NCCCCCCNC(=O)OC(C)(C)C)c(Cl)c1Cl,Activity,[8],Active
C=C(CC)C(=O)c1ccc(OCC(=O)NCCNC(=O)CC23CC4CC(CC(C4)C2)C3)c(Cl)c1Cl,inhibition,[1],Active
same,Activity,[2],Active
C=C(CC)C(=O)c1ccc(OCC(=O)NCCNC(=O)OC(C)(C)C)c(Cl)c1Cl,Activity,[9],inactive
same,Activity,[10],inactive
same,Activity,[11],inactive
C=C(CC)C(=O)c1ccc(OCC(=O)OCCOCCOC23CC4CC(CC(C4)C2)C3)c(Cl)c1Cl,inhibition,[1],Active
same,Activity,[2],inactive
C=C(CC)C(=O)c1ccc(OCC(=O)NC23CC4CC(CC(C4)C2)C3)c(Cl)c1Cl,inhibition,[1],Active
same,Activity,[2],Active
C=C(CC)C(=O)c1ccc(OCC(=O)OCCOC23CC4CC(CC(C4)C2)C3)c(Cl)c1Cl,inhibition,[1],Active
same,Activity,[2],inactive
C=C(CC)C(=O)c1ccc(OCC(=O)OCCOCCOCCOCCOC23CC4CC(CC(C4)C2)C3)c(Cl)c1Cl,inhibition,[1],Active
same,Activity,[2],inactive
C=C(CC)C(=O)c1ccc(OCC(=O)OCCOCCOCCOC23CC4CC(CC(C4)C2)C3)c(Cl)c1Cl,inhibition,[1],Active
same,Activity,[2],inactive
C=C(CC)C(=O)c1ccc(OCC(=O)NCCCCNC(=O)CC23CC4CC(CC(C4)C2)C3)c(Cl)c1Cl,inhibition,[1],Active
same,Activity,[2],Active
same,Activity,[12],80%
same,Activity,[13],Dose-dependent effect
same,Activity,[14],Dose-dependent effect
same,Activity,[15],Active
same,Activity,[16],Active
same,Activity,[17],inactive
same,Activity,[18],inactive
same,Activity,[19],inactive
same,Activity,[20],Active
same,Activity,[21],Active
same,Activity,[22],Active
same,Activity,HeLa [23],Dose-dependent effect
same,Activity,HeLa [24],Dose-dependent effect
same,viability at 10 µM,HeLa [25],92.5%
same,Activity,HeLa [26],3.28%
same,Activity,HeLa [27],3.7%
same,Activity,HeLa [28],0.49%
same,viability at 20 µM,HeLa [29],57%
same,Activity,HeLa [30],15.48%
same,Activity,HeLa [31],26.61%
same,Activity,HeLa [32],0.93%
same,viability at 40 µM,HeLa [33],45%
same,Activity,HeLa [34],19.7%
same,Activity,HeLa [35],34.59%
same,Activity,HeLa [36],0.75%
same,viability at 80 µM,HeLa [4],20.5%
same,Activity,HeLa [5],18.03%
same,Activity,HeLa [6],61.27%
same,Activity,HeLa [7],0.23%
